Measured values from different studies.
ADORA3: Adenosine receptor A3 (ADORA3, Homo sapiens, UniProt P0DMS8)
Liver carboxylesterase: Liver carboxylesterase (Sus scrofa, UniProt Q29550)
DRD2: D(2) dopamine receptor (DRD2, Homo sapiens, UniProt P14416)
MC1R: Melanocyte-stimulating hormone receptor (MC1R, Homo sapiens, UniProt Q01726)

SMILES | target | assay | conditions | Ki
CCCCN1CCCn2c1nc1c2c(=O)n(C)c(=O)n1C | ADORA3 | ligand displacement, radioligand | cell membranes | > 10 µM
CCCCC[C@H](O)/C=C/[C@H]1[C@H](O)CC(=O)[C@@H]1C/C=C\CCCC(=O)O | Liver carboxylesterase | enzyme activity, inhibitor, HPLC | pH 7.4 | > 28 µM
OC[C@H]1OC(O)[C@H](O)[C@@H](O)[C@H]1O (stereo partly shown) | Alpha-galactosidase A (GLA, Homo sapiens, UniProt P06280) | enzyme activity, inhibitor | – | 16000 µM
CCN1CCCn2c1nc1c2c(=O)n(C)c(=O)n1C | ADORA3 | ligand displacement, radioligand | cell membranes | > 10 µM
COc1cccc(CCC2=NCCN2CCc2ccccc2)c1 | DRD2 | ligand displacement, radioligand | – | > 10 µM
C#CCNc1nc(Cl)nc2c1ncn2[C@H]1[C@H](O)[C@H](O)[C@]2(C(=O)NC)C[C@H]12 | ADORA3 | ligand displacement, radioligand | cell membranes | 0.0015 µM
CC/C=C\C/C=C\C/C=C\C/C=C\C/C=C\CCCC(=O)O | Liver carboxylesterase | enzyme activity, inhibitor, HPLC | pH 7.4 | 0.34 µM
CC[C@H](C)[C@H](NC(=O)CN)C(=O)N[C@H](C(=O)N[C@@H](CC(N)=O)C(=O)N[C@H](C(=O)N[C@@H](CC(C)C)C(=O)N[C@@H](CCC(N)=O)C(=O)N[C@@H](CCCCN)C(=O)N[C@@H](Cc1ccc(O)cc1)C(=O)N[C@@H](Cc1ccc(O)cc1)C(=O)N[C@@H](CO)C(=O)N[C@@H](CCCNC(=N)N)C(=O)N[C@H](C(=O)N[C@@H](CCCNC(=N)N)C(=O)NCC(=O)NCC(=O)N[C@@H](CCCNC(=N)N)C(=O)N[C@H]1CSSC[C@@H](C(=O)N[C@@H](CO)C(=O)N[C@H](C(=O)N[C@@H](CCCNC(=N)N)C(=O)NCC(=O)N[C@@H](CCCNC(=N)N)C(=O)N[C@@H](CCCCN)C(=O)N[C@@H](CO)C(=O)N[C@@H](CO)C(=O)N[C@@H](CCCNC(=N)N)C(=O)N[C@@H](CCCNC(=N)N)C(=O)N[C@@H](CCCCN)C(=O)N[C@@H](CCCCN)C(N)=O)[C@@H](C)O)NC(=O)[C@H](CCCCN)NC(=O)CNC(=O)[C@H]([C@@H](C)CC)NC(=O)[C@H](CCC(N)=O)NC(=O)[C@H](CCC(=O)O)NC(=O)[C@H](CCC(=O)O)NC(=O)[C@H](CCCCN)NC(=O)[C@@H]2CCCN2C(=O)[C@H](CC(C)C)NC(=O)[C@H](CO)NC(=O)[C@H](CO)NC(=O)[C@H](CC(C)C)NC(=O)[C@H](C(C)C)NC(=O)[C@H](C)NC1=O)C(C)C)[C@@H](C)O)[C@@H](C)CC | MC1R | ligand displacement in cells | – | 0.373 µM
CCn1c(-c2nc3cc(C(=O)N4CCC[C@@H](N)C4)cc(OC)c3n2C)cc2cccnc21 | Protein-arginine deiminase type-2 (PADI2, Homo sapiens, UniProt Q9Y2J8) | enzyme activity, inhibitor | – | 1580 µM
CCCC(C)N1CCCn2c1nc1c2c(=O)n(C)c(=O)n1C (stereo not shown) | ADORA3 | ligand displacement, radioligand | cell membranes | > 10 µM
c1ccc(CCC2=NCCN2CCc2ccccc2)cc1 | DRD2 | ligand displacement, radioligand | – | > 10 µM
NCCCC[C@H](NC(=O)[C@@H]1CCCN1C(=O)[C@@H]1CSSC[C@H](N)C(=O)N[C@@H](Cc2ccc(O)cc2)C(=O)N[C@@H](Cc2ccccc2)C(=O)N[C@@H](CCC(N)=O)C(=O)N[C@@H](CC(N)=O)C(=O)N1)C(=O)NCC(N)=O | Vasopressin V2 receptor (AVPR2, Homo sapiens, UniProt P30518) | ligand displacement, radioligand | cell membranes | 0.01 µM
CCCC[C@H](NC(=O)[C@H](CO)NC(=O)[C@H](Cc1ccc(O)cc1)NC(=O)[C@H](CO)NC(C)=O)C(=O)N[C@@H](CCC(=O)O)C(=O)N[C@@H](Cc1c[nH]cn1)C(=O)N[C@@H](C)C(=O)N[C@@H](CCCNC(=N)N)C(=O)N[C@@H](Cc1c[nH]c2ccccc12)C(=O)NCC(=O)N[C@@H](CCCCN)C(=O)N1CCC[C@H]1C(=O)N[C@H](C(=O)NCC(=O)N[C@@H](CCCCN)C(=O)N[C@@H](CCCCN)C(=O)N[C@@H](CCCNC(=N)N)C(N)=O)C(C)C | MC1R | ligand displacement in cells, radioligand | – | 0.0378 µM
CC/C=C\C/C=C\C/C=C\C/C=C\C/C=C\C/C=C\CCC(=O)O | Liver carboxylesterase | enzyme activity, inhibitor, HPLC | pH 7.4 | 3.7 µM
C=CN1CCCn2c1nc1c2c(=O)n(C)c(=O)n1C | ADORA3 | ligand displacement, radioligand | cell membranes | > 10 µM
O=C1c2ccccc2CCN1CCCCN1CCN(c2cccc(Cl)c2Cl)CC1 | 5-hydroxytryptamine receptor 1E (HTR1E, Homo sapiens, UniProt P28566) | ligand displacement, radioligand | – | 3.45 µM
CCNC(=O)[C@H]1O[C@@H](n2cnc3c(N)nc(NN=CC4CCC=CO4)nc32)[C@H](O)[C@@H]1O (stereo partly shown) | ADORA3 | ligand displacement, radioligand | – | 0.00632 µM
COc1ccc2c(c1)C(=O)N(CCN1CCN(c3ccccc3OC)CC1)C2 | DRD2 | ligand displacement, radioligand | – | 1.65 µM
CC(C)CCCC(C)N1CCCn2c1nc1c2c(=O)n(C)c(=O)n1C (stereo not shown) | ADORA3 | ligand displacement, radioligand | cell membranes | 2.57 µM
